pEC50: −log10 of the molar value. Active and inactive are the calls of the source. No cut-off for these calls is given here.
Columns and labels:
[1] = target: T1, Muscarinic acetylcholine receptor M1 (Rattus norvegicus, UniProt P08482); assay: Activation of rat muscarinic M1 receptor expressed in CHO cells co-expressing Gq protein assessed as potentiation of acetylcholine-induced intracellular Ca2+ mobilization; format: functional, cell-based
T1 sequence (P08482 whole entry): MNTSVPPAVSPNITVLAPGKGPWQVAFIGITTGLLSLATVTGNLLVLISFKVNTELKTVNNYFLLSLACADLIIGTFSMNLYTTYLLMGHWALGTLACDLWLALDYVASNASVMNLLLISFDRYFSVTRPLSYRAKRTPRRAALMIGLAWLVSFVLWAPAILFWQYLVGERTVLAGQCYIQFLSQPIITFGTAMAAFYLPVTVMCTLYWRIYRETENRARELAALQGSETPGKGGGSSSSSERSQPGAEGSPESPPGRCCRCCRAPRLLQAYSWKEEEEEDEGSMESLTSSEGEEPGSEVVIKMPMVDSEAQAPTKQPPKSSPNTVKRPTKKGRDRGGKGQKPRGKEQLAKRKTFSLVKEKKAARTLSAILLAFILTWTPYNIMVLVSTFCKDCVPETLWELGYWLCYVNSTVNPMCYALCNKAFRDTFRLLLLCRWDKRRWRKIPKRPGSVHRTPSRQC

[2] = target: T2, Muscarinic acetylcholine receptor M1 (Rattus norvegicus) (UniProt P08482); assay: Activation of rat muscarinic M1 receptor expressed in CHO cells co-expressing Gq protein assessed as potentiation of acetylcholine-induced intracellular Ca2+ mobilization at 30 uM relative to acetylcholine; format: functional, cell-based
T2 sequence (whole entry): T1 sequence (P08482 whole entry)

[3] = Apparent oral volume of distribution in Sprague-Dawley rat plasma at 10 mg/kg, ip; format: ADME, organism-based; set-up: dose 10 mg/kg; details: read-out: Vc/F
How it was run: (§1)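 Male Sprague-Dawley rats (225-250 g) dosed ip at 10 mg/kg as a 5 mg/ml micro-suspension in 10% Tween 80 in sterile water. Plasma and brain sampled at 0.5, 1, 3 and 6 h, three animals per time point. Quantified by protein precipitation and LC-MS/MS against an internal standard. Brain values corrected for residual blood. PK parameters derived by noncompartmental analysis.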

[4] = target: T3, Muscarinic acetylcholine receptor M5 (Homo sapiens) (UniProt P08912); assay: Activation of human muscarinic M5 receptor expressed in CHO cells coexpressing Gq protein assessed as potentiation of acetylcholine-induced intracellular Ca2+ mobilization at 30 uM relative to acetylcholine; format: functional, cell-based
T3 sequence (whole entry): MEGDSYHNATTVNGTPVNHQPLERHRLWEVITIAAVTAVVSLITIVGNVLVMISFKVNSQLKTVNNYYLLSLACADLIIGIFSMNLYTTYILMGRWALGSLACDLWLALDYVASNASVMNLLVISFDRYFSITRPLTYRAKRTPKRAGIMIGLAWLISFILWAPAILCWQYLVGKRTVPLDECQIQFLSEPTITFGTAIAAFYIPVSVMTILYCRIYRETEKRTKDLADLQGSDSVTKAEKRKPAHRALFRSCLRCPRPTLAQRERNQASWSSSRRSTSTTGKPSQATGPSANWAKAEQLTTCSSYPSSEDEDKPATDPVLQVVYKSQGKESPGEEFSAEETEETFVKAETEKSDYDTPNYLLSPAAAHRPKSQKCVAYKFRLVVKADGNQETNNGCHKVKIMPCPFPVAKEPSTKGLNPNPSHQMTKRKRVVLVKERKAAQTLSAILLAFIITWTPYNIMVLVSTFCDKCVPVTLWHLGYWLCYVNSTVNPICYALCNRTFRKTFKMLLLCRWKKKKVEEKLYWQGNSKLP

[5] = target: T4, Muscarinic acetylcholine receptor M2 (Rattus norvegicus) (UniProt P10980); assay: Activation of rat muscarinic M2 receptor expressed in CHO cells coexpressing chimeric Gqi5 protein assessed as potentiation of acetylcholine-induced intracellular Ca2+ mobilization up to 30 uM; format: functional, cell-based
T4 sequence (whole entry): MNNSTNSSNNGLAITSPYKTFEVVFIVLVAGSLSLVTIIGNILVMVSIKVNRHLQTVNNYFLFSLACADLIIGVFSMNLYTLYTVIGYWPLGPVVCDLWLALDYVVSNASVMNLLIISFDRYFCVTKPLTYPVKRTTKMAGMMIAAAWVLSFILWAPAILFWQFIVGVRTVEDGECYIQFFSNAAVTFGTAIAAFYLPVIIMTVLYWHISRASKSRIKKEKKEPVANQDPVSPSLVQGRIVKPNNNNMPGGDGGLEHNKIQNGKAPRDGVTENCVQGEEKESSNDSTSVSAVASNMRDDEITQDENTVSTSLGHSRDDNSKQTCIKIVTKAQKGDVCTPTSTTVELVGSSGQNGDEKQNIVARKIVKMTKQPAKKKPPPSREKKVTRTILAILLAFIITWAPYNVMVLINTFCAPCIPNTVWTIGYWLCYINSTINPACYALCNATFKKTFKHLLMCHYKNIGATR

[6] = Selectivity ratio of EC50 for rat muscarinic M1 receptor to EC50 for human muscarinic M5 receptor
[7] = Selectivity ratio of EC50 for rat muscarinic M2 receptor to EC50 for human muscarinic M5 receptor
[8] = Selectivity ratio of EC50 for rat muscarinic M4 receptor to EC50 for human muscarinic M5 receptor
[9] = target: T3, Muscarinic acetylcholine receptor M5 (Homo sapiens); assay: Intrinsic activity at human muscarinic M5 receptor expressed in CHO cells coexpressing Gq protein up to 30 uM by calcium mobilization assay in absence of acetylcholine; format: functional, cell-based
[10] = target: T3, Muscarinic acetylcholine receptor M5 (Homo sapiens); assay: Activation of human muscarinic M5 receptor expressed in CHO cells coexpressing Gq protein assessed as increase in acetylcholine affinity at 30 uM by [3H]NMS competition binding assay relative to control; format: cell-based
[11] = Cmax in Sprague-Dawley rat plasma at 10 mg/kg, ip within 1 hr; format: ADME, organism-based; set-up: dose 10 mg/kg, route intraperitoneal; how it was run: as §1
[12] = Cmax in Sprague-Dawley rat brain at 10 mg/kg, ip within 1 hr; format: ADME, organism-based; set-up: dose 10 mg/kg, route intraperitoneal; how it was run: as §1
[13] = Tmax in Sprague-Dawley rat plasma at 10 mg/kg, ip; format: ADME, organism-based; set-up: dose 10 mg/kg, route intraperitoneal; how it was run: as §1
[14] = Tmax in Sprague-Dawley rat brain at 10 mg/kg, ip; format: ADME, organism-based; set-up: dose 10 mg/kg, route intraperitoneal; how it was run: as §1
Plasma = assay: Elimination half life in Sprague-Dawley rat plasma at 10 mg/kg, ip; format: ADME, organism-based; set-up: dose 10 mg/kg, route intraperitoneal; details: in vivo; how it was run: as §1
[15] = AUC (0 to 6 hrs) in Sprague-Dawley rat plasma at 10 mg/kg, ip; format: ADME, organism-based; set-up: time < 6 hr, dose 10 mg/kg, route intraperitoneal; how it was run: as §1

For COc1ccc(CN2C(=O)C(=O)c3cc(OC(F)(F)F)ccc32)cc1, the pEC50 [1] was < 4.52, the %max [2] was 12.7% and the Vd/F [3] was 59.6 L/kg. The %max [4] was 60.7%, the Activity [5] was “inactive” and the Ratio EC50 [6] was > 30. The Ratio EC50 [7] was > 30, the Ratio EC50 [8] was > 30 and the Activity [9] was “inactive”. The fold change (FC) [10] was 10, the Cmax [11] was 162 ng/mL and the Cmax [12] was 43.1 ng/mL. The Tmax [13] was 1 h, the Tmax [14] was 0.5 h and the “beta t1/2” value (Plasma) was 4.7 h. It also gave an AUC(0-t) at 6 h [15] of 621 ng·h/mL.

Source: ChEMBL document CHEMBL1136933 (J Med Chem, 2009)
